Source: ChEMBL document CHEMBL2046325, “Synthesis and SAR-study for novel arylpiperazine derivatives of 5-arylidenehydantoin with α₁-adrenoceptor antagonistic properties” (Bioorg Med Chem, 2012)

Legend:
[1] = molecular target: T1, Adrenergic receptor alpha-1 (Rattus norvegicus, UniProt P15823+P23944+P43140); experiment: Competitive antagonist activity at alpha1 adrenoceptor in Wistar rat denuded thoracic aorta rings assessed as inhibition of phenylephrine-induced contractions after 20 mins; format: functional, tissue-based
T1 sequence (P15823 whole entry): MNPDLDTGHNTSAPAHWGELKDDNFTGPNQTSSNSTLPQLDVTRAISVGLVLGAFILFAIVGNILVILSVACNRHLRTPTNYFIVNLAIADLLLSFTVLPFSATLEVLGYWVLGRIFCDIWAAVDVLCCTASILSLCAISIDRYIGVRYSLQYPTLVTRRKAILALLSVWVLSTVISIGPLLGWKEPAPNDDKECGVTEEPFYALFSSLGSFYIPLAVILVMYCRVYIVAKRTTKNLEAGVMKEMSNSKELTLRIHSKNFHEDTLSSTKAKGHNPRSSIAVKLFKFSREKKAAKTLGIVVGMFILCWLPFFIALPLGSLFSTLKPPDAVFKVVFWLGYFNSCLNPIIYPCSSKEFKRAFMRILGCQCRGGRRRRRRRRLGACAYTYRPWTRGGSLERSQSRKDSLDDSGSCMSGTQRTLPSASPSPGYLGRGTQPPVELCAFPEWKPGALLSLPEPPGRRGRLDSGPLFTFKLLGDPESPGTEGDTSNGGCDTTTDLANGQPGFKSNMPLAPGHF
T1 sequence (P23944 whole entry): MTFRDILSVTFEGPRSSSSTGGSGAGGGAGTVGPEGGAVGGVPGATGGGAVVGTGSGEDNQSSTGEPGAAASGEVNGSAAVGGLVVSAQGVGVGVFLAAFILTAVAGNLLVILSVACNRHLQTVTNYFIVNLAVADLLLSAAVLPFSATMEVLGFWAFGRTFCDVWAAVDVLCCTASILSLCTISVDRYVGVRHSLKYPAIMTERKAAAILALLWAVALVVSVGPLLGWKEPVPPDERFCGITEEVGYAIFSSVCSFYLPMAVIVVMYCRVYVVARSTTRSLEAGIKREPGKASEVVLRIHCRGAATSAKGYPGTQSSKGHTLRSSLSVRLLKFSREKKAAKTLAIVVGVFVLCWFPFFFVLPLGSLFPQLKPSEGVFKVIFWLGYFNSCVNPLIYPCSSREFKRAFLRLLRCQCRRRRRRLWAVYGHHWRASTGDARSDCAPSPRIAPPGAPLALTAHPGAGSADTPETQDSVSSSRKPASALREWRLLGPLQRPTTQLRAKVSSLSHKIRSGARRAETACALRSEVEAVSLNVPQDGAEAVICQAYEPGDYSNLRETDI
T1 sequence (P43140 whole entry): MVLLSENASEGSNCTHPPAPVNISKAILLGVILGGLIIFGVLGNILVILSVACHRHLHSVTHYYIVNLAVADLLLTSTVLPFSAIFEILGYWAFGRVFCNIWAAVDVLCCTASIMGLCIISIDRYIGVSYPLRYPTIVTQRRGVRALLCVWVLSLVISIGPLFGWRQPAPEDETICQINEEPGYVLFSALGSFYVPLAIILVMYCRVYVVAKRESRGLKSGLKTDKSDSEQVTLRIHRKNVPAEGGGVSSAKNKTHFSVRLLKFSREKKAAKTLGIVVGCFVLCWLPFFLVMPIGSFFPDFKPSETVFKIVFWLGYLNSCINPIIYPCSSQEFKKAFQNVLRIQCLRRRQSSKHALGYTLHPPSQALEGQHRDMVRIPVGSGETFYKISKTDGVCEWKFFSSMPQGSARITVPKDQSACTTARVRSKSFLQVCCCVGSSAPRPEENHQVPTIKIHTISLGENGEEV
Procedure, shortened: (§1)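 Male Wistar rats (200-350 g) anaesthetised with thiopental sodium (75 mg/kg ip). Endothelium-denuded thoracic aortic rings, about 4 mm, held in Krebs-Henseleit at 37 °C, pH 7.4, gassed O2/CO2 19:1. Cumulative phenylephrine curves run over 3×10⁻⁹–3×10⁻⁶ M, before and after 20 min with one antagonist concentration per ring (3–4 levels), 60 min recovery between curves. Schild pA2 used if slope is unity, otherwise pKB; ≥5 experiments.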

[2] = molecular target: Adrenergic receptor alpha-1 (Rattus norvegicus) (UniProt P15823+P23944+P43140); experiment: Antagonist activity at alpha1 adrenoceptor in Wistar rat denuded thoracic aorta rings assessed as inhibition of phenylephrine-induced contraction after 20 mins; format: functional, tissue-based; procedure, shortened: as §1
[3] = molecular target: T1, Adrenergic receptor alpha-1; experiment: Displacement of [3H]prazosin from alpha1 adrenoceptor in rat cerebral cortex after 30 mins by beta scintillation counting; format: tissue-based
Procedure, shortened: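 Rat cerebral cortex homogenized in 50 mM Tris-HCl, pH 7.6, centrifuged twice at 20000 × g and resuspended at 10 mg wet weight/ml. Tissue incubated with [3H]-prazosin (19.5 Ci/mmol) and test compound for 30 min at 25 °C. Samples filtered on GF/B and counted by scintillation; three-parameter logistic fit of percent binding.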

pA2 [1]	inhibition [2]	Ki [3]	pKb [2]	SMILES
7.56	Dose-dependent effect	44.5 nM		COc1ccc(/C=C2\NC(=O)N(CC(O)CN3CCN(c4ccccc4OC)CC3)C2=O)cc1OC.Cl (racemic)
		231 nM		CCOc1ccccc1N1CCN(CC(O)CN2C(=O)N/C(=C\c3ccc(OC)cc3OC)C2=O)CC1.Cl (racemic)
		8700 nM		CCOc1ccccc1N1CCN(CC(O)CN2C(=O)N/C(=C\c3ccc(N(C)C)cc3)C2=O)CC1.Cl (racemic)
		834.9 nM		COc1ccccc1N1CCN(CC(O)CN2C(=O)N/C(=C\c3ccc(N(C)C)cc3)C2=O)CC1.Cl (racemic)
	Dose-dependent effect	91.4 nM	7.66	CCOc1ccccc1N1CCN(CC(O)CN2C(=O)N/C(=C\c3ccccc3)C2=O)CC1.Cl (racemic)
	Dose-dependent effect	72.1 nM	7.53	CCOc1ccccc1N1CCN(CC(O)CN2C(=O)N/C(=C\c3cccc(OC)c3OC)C2=O)CC1.Cl (racemic)
		318.8 nM		COc1cccc(/C=C2\NC(=O)N(CC(O)CN3CCN(c4ccccc4)CC3)C2=O)c1OC.Cl (racemic)
		197.6 nM		COc1ccc(/C=C2\NC(=O)N(CC(O)CN3CCN(c4ccccc4)CC3)C2=O)cc1OC.Cl (racemic)
7.55	Dose-dependent effect	70 nM		COc1ccccc1N1CCN(CC(O)CN2C(=O)N/C(=C\c3cccc(OC)c3OC)C2=O)CC1.Cl (racemic)
		3700 nM		Cl.O=C1N/C(=C\c2ccc(Cl)cc2)C(=O)N1CC(O)CN1CCN(c2ccccc2)CC1 (racemic)
	Dose-dependent effect	86.3 nM	7.58	COc1ccccc1N1CCN(CC(O)CN2C(=O)N/C(=C\c3ccc(Cl)cc3)C2=O)CC1.Cl (racemic)
	Dose-dependent effect	52.2 nM	8.95	COc1ccc(/C=C2\NC(=O)N(CC(O)CN3CCN(c4ccccc4OC)CC3)C2=O)c(OC)c1.Cl (racemic)
	Dose-dependent effect	59.1 nM	9.01	CCOc1ccccc1N1CCN(CC(O)CN2C(=O)N/C(=C\c3ccc(Cl)cc3)C2=O)CC1.Cl (racemic)
		285.9 nM		COc1ccccc1N1CCN(CC(O)CN2C(=O)N/C(=C\c3ccccc3)C2=O)CC1.Cl (racemic)
